# What was measured:
# Hepatitis C virus [1] = assay: Antiviral activity against Hepatitis C virus JFH-1 J6 infected in human HuH7.5 cells assessed as inhibition of virus propagation measured after 72 hrs of transfer to fresh media; assay type: functional, organism-based, Hepacivirus hominis; conditions: subtype 2a JFH1 J6, Huh-7, 72 h
# Outline: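 Huh-7.5 hepatoma cells, HCV 2a J6/JFH-1. Virus secreted during the initial 72 hr inhibitor-treated culture (0.001–100 µM) was used to infect fresh cells, which were cultured a second 72 hr (T2). HCV propagation was then assessed, with an NS3/NS4A protease inhibitor as positive control. Values are means of three experiments.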
# [2] = Cytotoxicity against human Huh7.5 cells; assay type: cell-based; conditions: huh-7
# Outline: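 Huh-7.5 hepatoma cells; read-out is the 50% cytotoxic concentration (CC50), reported as the mean of three experiments.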
# Hepatitis C virus [3] = assay: Antiviral activity against Hepatitis C virus JFH-1 J6 infected in human HuH7.5 cells assessed as inhibition of virus propagation measured after 72 hrs; assay type: functional, organism-based, Hepacivirus hominis; conditions: subtype 2a JFH1 J6, Huh-7, 72 h
# Outline: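 Huh-7.5 hepatoma cells infected with HCV genotype 2a J6/JFH-1 were treated with inhibitor at 0.001–100 µM. […] An NS3/NS4A protease inhibitor served as positive control. Values are means of three experiments.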
# [4] = Inhibition of Hepatitis C virus core protein dimerization by core dimerization assay; design: species or system Hepacivirus hominis
Structure (SMILES),EC50 (Hepatitis C virus [1]),CC50 [2],EC50 (Hepatitis C virus [3]),IC50 [4]
COC(=O)C1=C(C(=O)OC)[C@@H]2N(CCOCCN3c4ccccc4[C@]45CCC(=O)N(Cc6ccccc6)C4=NC(C(=O)OC)=C(C(=O)OC)[C@H]35)c3ccccc3[C@@]23CCC(=O)N(Cc2ccccc2)C3=N1,2500 nM,> 100000 nM,480 nM,98 nM
COC(=O)C1=C(C(=O)OC)[C@@H]2N(CCCN3c4ccccc4[C@]45CCC(=O)N(Cc6ccccc6)C4=NC(C(=O)OC)=C(C(=O)OC)[C@H]35)c3ccccc3[C@@]23CCC(=O)N(Cc2ccccc2)C3=N1,735 nM,> 36000 nM,88 nM,2900 nM
COC(=O)C1=C(C(=O)OC)[C@@H]2N(CCCCCN3c4ccccc4[C@]45CCC(=O)N(Cc6ccccc6)C4=NC(C(=O)OC)=C(C(=O)OC)[C@H]35)c3ccccc3[C@@]23CCC(=O)N(Cc2ccccc2)C3=N1 (mixture of isomers),29900 nM,> 36000 nM,90 nM,720 nM
COC(=O)C1=C(C(=O)OC)[C@@H]2N(CCCCCn3cc(-c4ccc(OC)cc4C)nn3)c3ccccc3[C@@]23CCC(=O)N(Cc2ccccc2)C3=N1 (racemic),1100 nM,> 100000 nM,1400 nM,92 nM
COC(=O)C1=C(C(=O)OC)[C@@H]2N(CCCCCn3cc(CNC(C)=O)nn3)c3ccccc3[C@@]23CCC(=O)N(Cc2ccccc2)C3=N1 (racemic),56200 nM,150000 nM,26200 nM,341 nM
COc1ccc2c(O[C@@H]3C[C@H]4C(=O)N[C@]5(C(=O)O)C[C@H]5/C=C\CCCCC[C@H](NC(=O)OC5CCCC5)C(=O)N4C3)cc(-c3csc(NC(C)C)n3)nc2c1 [CILUPREVIR],71 nM,,72 nM,

# Source: ChEMBL document CHEMBL1759845, “Potent inhibitors of hepatitis C core dimerization as new leads for anti-hepatitis C agents” (Bioorg Med Chem Lett, 2011)
